Experimental data of several laboratories.
Each line is one published result; the experiments were not run side by side.
Target: Serine/threonine-protein kinase pim-3 (PIM3, Homo sapiens, UniProt Q86V86)

Structure (SMILES)	assay	conditions	measurement	value
C#Cc1cnc(Nc2ccnc(CO)c2)nc1Nc1ccccc1S(C)(=O)=NC#N (stereo not shown)	cell-free assay	1 µM	remaining signal	80%
N#Cc1ccc(NC(=O)Nc2ccccc2)cc1	cell-free assay, competition with immobilised ligand	25 µM	remaining binding	74%
C[C@H]1CC[C@H](n2c3cnccc3c3cnc(Nc4ccc5c(n4)CCN(C(=O)CO)C5)nc32)CC1	cell-free assay	1 µM	remaining signal	31%
CCCCC(=O)Nc1ccc(-c2ccc3ncn(CCC)c(=O)c3c2)cn1	binding, competition with immobilised ligand	0.5 µM	remaining binding	93%
CC(C)S(=O)(=O)c1ccc2nccc(Nc3ccc4sc(C5CCCC5)nc4c3)c2c1	enzyme activity, inhibitor	1 µM	activity vs control	104%
COc1ccc2oc(-c3ccc4nc(N)oc4c3)c/c(=N\c3ccccc3NC(=O)CCN)c2c1	binding	1 µM	remaining binding	110%
C=CC(=O)N1CCC[C@@H](n2nc(-c3ccc(Oc4ccccc4)cc3)c3c(N)ncnc32)C1	enzyme activity, inhibitor	1 µM	inhibition	0%
COc1ccc2[nH]c3c4[nH]c5ccc(OC)cc5c4c4c(c3c2c1)C(=O)NC4=O	binding	1 µM	remaining binding	2.6%
C=CC(=O)N1CCC([C@@H]2CCNc3c(C(N)=O)c(-c4ccc(Oc5ccccc5)cc4)nn32)CC1	enzyme activity, inhibitor	1 µM	inhibition	2%
C1=C/COCc2cc(ccc2OCCN2CCCC2)Nc2nccc(n2)-c2cccc(c2)COC/1	binding	0.1 µM	remaining binding	97%
